What was measured:
[1] = system: Cynomolgus monkey; test: Dose normalized Cmax in cynomolgous monkey at 10 mg/kg, po and 2 mg/kg, iv; type: ADME, organism-based, Macaca fascicularis; settings: in vivo
Procedure, shortened: (§1)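 Cynomolgus monkeys fasted overnight, then given 10 mg/kg orally as a suspension in 0.5% methylcellulose, 0.3% Tween-80 and 1% NMP. IV bolus of 2 mg/kg in 70% PEG-400:30% water. Oral values normalized to 5 mg/kg. Plasma analysed by non-compartmental methods.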

[2] = system: Cynomolgus monkey; test: Dose normalized AUC in cynomolgous monkey at 10 mg/kg, po and 2 mg/kg, iv; type: ADME, organism-based, Macaca fascicularis; settings: in vivo; procedure, shortened: as §1
[3] = system: Cynomolgus monkey; test: Dose normalized half life in cynomolgous monkey at 10 mg/kg, po and 2 mg/kg, iv; type: ADME, organism-based, Macaca fascicularis; settings: in vivo; procedure, shortened: as §1
[4] = system: Cynomolgus monkey; test: Dose normalized volume of distribution at steady state in cynomolgous monkey at 10 mg/kg, po and 2 mg/kg, iv; type: ADME, organism-based, Macaca fascicularis; settings: in vivo; procedure, shortened: as §1
[5] = Dose normalized bioavailability in cynomolgous monkey at 10 mg/kg, po and 2 mg/kg, iv; type: ADME, organism-based, Macaca fascicularis; settings: cynomolgus monkey, in vivo, read-out: F/dose; procedure, shortened: as §1
[6] = system: Hepatitis C virus; test: Antiviral activity against Hepatitis C virus genotype 1b infected in human Huh cells assessed as inhibition of viral replication by luciferase reporter assay; type: functional, cell-based, Hepacivirus hominis
Procedure, shortened: (§2)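 HCV replicon EC50 determined in duplicate, using either a GT1b luciferase reporter read-out or RT-PCR quantification of replicon RNA.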

[7] = Half life in dog liver microsomes at 2 uM; type: ADME, Canis lupus familiaris
Procedure, shortened: (§3)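 Stability in liver microsomes with 2 µM initial compound concentration; half-life recorded.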

[8] = Cmax in rat at 5 mg/kg, po and 2 mg/kg, iv; type: ADME, organism-based; settings: in vivo
Procedure, shortened: (§4)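 Animals fasted overnight. Oral dose given as a suspension in 0.5% methylcellulose, 0.3% Tween-80 and 1% NMP. IV bolus of 2 mg/kg given in 70% PEG-400:30% water. N = 3 per dose and per route. Plasma kept on ice, spun at 4 °C and stored at about −20 °C. Calibration standards prepared in blank plasma, LOQ 7 ng/mL. Non-compartmental analysis.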

[9] = Cmax in dog at 5 mg/kg, po and 2 mg/kg, iv; type: ADME, organism-based, Canis lupus familiaris; settings: in vivo; procedure, shortened: as §4
[10] = AUC in rat at 5 mg/kg, po and 2 mg/kg, iv; type: ADME, organism-based; settings: plasma; procedure, shortened: as §4
[11] = AUC in dog at 5 mg/kg, po and 2 mg/kg, iv; type: ADME, organism-based, Canis lupus familiaris; settings: plasma; procedure, shortened: as §4
[12] = Half life in dog at 5 mg/kg, po and 2 mg/kg, iv; type: ADME, organism-based, Canis lupus familiaris; settings: in vivo; procedure, shortened: as §4
[13] = Bioavailability in rat at 5 mg/kg, po and 2 mg/kg, iv; type: ADME, organism-based; settings: in vivo; procedure, shortened: as §4
[14] = Clearance in cynomolgous monkey at 2 mg/kg, iv; type: ADME, organism-based, Macaca fascicularis; design: dose 2 mg/kg, route intravenous; settings: cynomolgus monkey, in vivo; procedure, shortened: as §4
[15] = Bioavailability in dog at 5 mg/kg, po and 2 mg/kg, iv; type: ADME, organism-based, Canis lupus familiaris; settings: in vivo; procedure, shortened: as §4
[16] = Permeability coefficient, Kp for ratio of drug uptake in liver to plasma in rat; type: ADME
[17] = Inhibition of Hepatitis C virus genotype 1b C-terminal truncated NS5B RNA dependent RNA polymerase delta21 expressed in Escherichia coli by scintillation proximity assay; design: species or system Hepatitis C virus subtype 1b
Procedure, shortened: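 Biochemical polymerase inhibition using a C-terminally truncated GT1b NS5BΔ21 construct. Values are the mean of duplicate measurements (n ≥ 2).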

[18] = system: Hepatitis C virus; test: Antiviral activity against Hepatitis C virus genotype 1b infected in human Huh cells assessed as inhibition of viral replication by RT-PCR-based replicon assay; type: functional, cell-based, Hepacivirus hominis; procedure, shortened: as §2
[19] = system: Hepatitis C virus; test: Antiviral activity against Hepatitis C virus genotype 1a infected in human Huh cells assessed as inhibition of viral replication by RT-PCR-based replicon assay; type: functional, cell-based, Hepacivirus hominis; settings: subtype 1a; procedure, shortened: as §2
[20] = system: Rattus norvegicus; test: Dose normalized Cmax in rat at 10 mg/kg, po; type: ADME, organism-based; design: dose 10 mg/kg, route oral; settings: in vivo
Procedure, shortened: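 Rats dosed orally at 10 mg/kg as a suspension in 0.5% methylcellulose, 0.3% Tween-80 and 1% NMP. Plasma Cmax normalized to 5 mg/kg.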

[21] = Ratio of drug up take in liver to plasma of rat at 5 mg/kg, po measured at 6 hrs post dose; type: ADME, organism-based; design: dose 5 mg/kg, route oral
[22] = Half life in cynomolgous monkey liver microsomes at 2 uM; type: ADME, Macaca fascicularis; settings: cynomolgus monkey; procedure, shortened: as §3
[23] = Half life in rat at 5 mg/kg, po and 2 mg/kg, iv; type: ADME, organism-based; settings: in vivo; procedure, shortened: as §4
[24] = Volume of distribution at steady state in rat at 5 mg/kg, po and 2 mg/kg, iv; type: ADME, organism-based; settings: in vivo, read-out: Vdss; procedure, shortened: as §4
[25] = Volume of distribution at steady state in dog at 5 mg/kg, po and 2 mg/kg, iv; type: ADME, organism-based, Canis lupus familiaris; settings: in vivo, read-out: Vdss; procedure, shortened: as §4
[26] = Clearance in rat at 2 mg/kg, iv; type: ADME, organism-based; design: dose 2 mg/kg, route intravenous; settings: in vivo; procedure, shortened: as §4
[27] = Clearance in dog at 2 mg/kg, iv; type: ADME, organism-based, Canis lupus familiaris; design: dose 2 mg/kg, route intravenous; settings: in vivo; procedure, shortened: as §4
[28] = Cytotoxicity against human HuH7 cells assessed as reduction in cell viability by MTT assay; type: cell-based; settings: Huh-7 cells, read-out: TC50 (the source's name)
Procedure, shortened: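 Cytotoxicity (TC50) measured by MTT read-out in the Huh-7 cell line.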

[29] = Half life in rat liver microsomes at 2 uM; type: ADME; procedure, shortened: as §3
[30] = Cmax in rat at 5 mg/kg, po; type: ADME, organism-based; design: dose 5 mg/kg, route oral; settings: in vivo
Procedure, shortened: (§5)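 Rats fasted overnight, then given a single compound orally at 5 mg/kg in 0.5% methylcellulose, 0.3% Tween-80 and 1% NMP. Plasma Cmax measured. Liver/plasma concentration ratio taken at 8 h for single-compound dosing.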

[31] = Ratio of drug up take in liver to plasma of rat at 5 mg/kg, po measured at 8 hrs post dose; type: ADME, organism-based; design: dose 5 mg/kg, route oral; procedure, shortened: as §5
[32] = Lipophilicity, log D of the compound at pH 7.4; type: physicochemical; settings: buffer
[33] = Clearance in rhesus monkey at 2 mg/kg, iv; settings: in vivo
[34] = system: Macaca mulatta; test: AUC in rhesus monkey at 5 mg/kg, po and 2 mg/kg, iv; settings: plasma
[35] = Half life in rhesus monkey liver microsomes at 2 uM
[36] = system: Macaca mulatta; test: Cmax in rhesus monkey at 5 mg/kg, po and 2 mg/kg, iv; settings: in vivo
[37] = system: Macaca mulatta; test: Half life in rhesus monkey at 5 mg/kg, po and 2 mg/kg, iv; settings: in vivo
[38] = system: Macaca mulatta; test: Bioavailability in rhesus monkey at 5 mg/kg, po and 2 mg/kg, iv; settings: in vivo
[39] = system: Macaca mulatta; test: Volume of distribution at steady state in rhesus monkey at 5 mg/kg, po and 2 mg/kg, iv; settings: in vivo, read-out: Vdss
[40] = Half life in human liver microsomes at 2 uM; type: ADME; procedure, shortened: as §3
[41] = Permeability from apical to basolateral side of human Caco2 cells; type: ADME, cell-based; settings: Caco-2, read-out: permeability
Procedure, shortened: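 Caco-2 permeability measured in the apical-to-basolateral direction, reported in cm/s.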

[42] = Plasma concentration in rat at 4 mg/kg, po as cassette dosing measured at 1 hr post dose; type: ADME, organism-based; design: dose 4 mg/kg, route oral
Procedure, shortened: (§6)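 Cassette dosing: a mixture of 4 compounds, each at 4 mg/kg, given orally to 2 fasted rats in 0.5% methylcellulose, 0.3% Tween-80 and 1% NMP. Plasma sampled at 1 and 2 h. Liver/plasma ratio determined at 2 h.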

[43] = Plasma concentration in rat at 4 mg/kg, po as cassette dosing measured at 2 hrs post dose; type: ADME, organism-based; design: dose 4 mg/kg, route oral; procedure, shortened: as §6
[44] = Ratio of drug up take in liver to plasma of rat at 4 mg/kg, po as cassette dosing measured at 2 hrs post dose; type: ADME, organism-based; design: dose 4 mg/kg, route oral; procedure, shortened: as §6

| Compound | EC50 [6] [nM] | half-life at 2 µM [7] [h] | Cmax [8] [µM] | Cmax [9] [µM] | AUC [10] [µM·h] | AUC [11] [µM·h] | half-life [12] [h] | bioavailability [13] [%] | bioavailability [15] [%] | Kp [16] | IC50 [17] [nM] | EC50 [18] [nM] | EC50 [19] [nM] | CC50 [28] [nM] | half-life at 2 µM [29] [h] | Cmax [30] [µM] | logD [32] | half-life at 2 µM [40] [h] | Papp A→B [41] [×10⁻⁶ cm/s] | other results |
| --- | --- | --- | --- | --- | --- | --- | --- | --- | --- | --- | --- | --- | --- | --- | --- | --- | --- | --- | --- | --- |
| CCOc1cc(NC(=O)C2(NC(=O)c3ccc4c(C5CCCC5)c(-c5ncc(Cl)cn5)n(C)c4c3)CCC2)ccc1/C=C/C(=O)O | 13 | 2.92 | 3.2 | 4.1 | 9.6 | 38 | 4.5 | 19 | 29 | 5.5 | 84 | 11 | 29 |  |  |  |  |  |  | Cmax/dose [1]: 4.8 µM; AUC/dose [2]: 26 µM·h; t1/2/dose [3]: 3 h; Vdss/dose [4]: 0.6 L/kg; bioavailability [5]: 72%; clearance [14]: 3.6 mL/min/kg; Cmax/dose [20]: 3.2 µM; Kp at 6 h [21]: 5.5; half-life at 2 µM [22]: 1.6 h |
| CCOc1nc(NC(=O)C2(NC(=O)c3ccc4c(C5CCCC5)c(-c5ncc(Cl)cn5)n(C)c4c3)CCC2)ccc1/C=C/C(=O)O | 15 | 3.65 | 5.8 | 10 | 17 | 56 | 6.1 | 42 | 40 | 2.6 | 85 | 14 | 27 | 56000 | 1.85 | 5.9 | > 5.9 |  |  | half-life [23]: 1.5 h; Vd [24]: 0.28 L/kg; Vd [25]: 0.28 L/kg; clearance [26]: 3.1 mL/min/kg; clearance [27]: 0.9 mL/min/kg; Kp at 8 h [31]: 2; clearance [33]: 1.5 mL/min/kg; AUC [34]: 8.9 µM·h; half-life at 2 µM [35]: 0.533 h; Cmax [36]: 2.6 µM; half-life [37]: 2 h; bioavailability [38]: 11%; Vd [39]: 0.06 L/kg |
| CCOc1cc(NC(=O)C2(NC(=O)c3ccc4c(C5CCCC5)c(-c5ncc(Cl)cn5)n(C)c4c3)CCC2)ncc1/C=C/C(=O)O | 33 |  |  |  |  |  |  |  |  |  | 85 |  |  | > 10000 | 1.73 | 1.8 | 3 | 2.42 | 15 |  |
| CCOc1cc(NC(=O)C2(NC(=O)c3ccc4c(C5CCCC5)c(-c5ncc(Cl)cn5)n(C)c4c3)CCC2)cnc1/C=C/C(=O)O | 20 |  |  |  |  |  |  |  |  |  | 110 |  |  | > 10000 | 2.38 |  | 3.9 | 4.58 | 7.5 | concentration at 1 h [42]: 0.4 µM; concentration at 2 h [43]: 0.1 µM; Kp at 2 h [44]: 5 |

— ChEMBL document CHEMBL3400098, “Aza follow-ups to BI 207524, a thumb pocket 1 HCV NS5B polymerase inhibitor. Part 1: Mitigating the genotoxic liability of an aniline metabolite” (Bioorg Med Chem Lett, 2015)
